The IC50 is the concentration that gives 50% inhibition. The low end stands for higher potency, the high end for lower potency.

The structures appear in SMILES notation.

For data set [1], the target named is T1, Steroid 17-alpha-hydroxylase/17,20 lyase (Rattus norvegicus, UniProt P11715).
T1 sequence (P11715 whole entry): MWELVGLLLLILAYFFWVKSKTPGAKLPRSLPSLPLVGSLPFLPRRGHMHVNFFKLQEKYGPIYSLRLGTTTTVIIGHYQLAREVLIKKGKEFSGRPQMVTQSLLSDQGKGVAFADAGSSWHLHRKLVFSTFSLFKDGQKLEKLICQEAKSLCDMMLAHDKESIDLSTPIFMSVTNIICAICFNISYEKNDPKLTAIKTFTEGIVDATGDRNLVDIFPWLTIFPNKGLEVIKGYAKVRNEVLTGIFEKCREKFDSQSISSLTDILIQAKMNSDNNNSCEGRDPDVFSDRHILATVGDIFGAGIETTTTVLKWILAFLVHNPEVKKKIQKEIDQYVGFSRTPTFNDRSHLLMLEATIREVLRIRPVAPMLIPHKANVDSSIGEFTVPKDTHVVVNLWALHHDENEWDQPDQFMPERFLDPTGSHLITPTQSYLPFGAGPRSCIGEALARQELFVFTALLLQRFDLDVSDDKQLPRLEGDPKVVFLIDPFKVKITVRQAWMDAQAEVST
In words: Inhibition of 17,20-lyase activity of rat testicular microsomal P450-17alpha. The procedure, abridged: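 Lyase reaction: rat testicular microsomes (final 0.23 mg/mL), 50 mM sodium phosphate pH 7.4, NADPH-generating system, 1 µM radiolabelled 17α-hydroxyprogesterone substrate; inhibitor added in ethanol; 37 °C prewarm 5 min, then 30 min incubation. Ether-extracted, TLC in DCM/ethyl acetate 4:1, 3H counted per spot; no-inhibitor controls. IC50 from ≥5 concentrations, each in triplicate.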

For data set [2], the target named is T1, Steroid 17-alpha-hydroxylase/17,20 lyase. As to the kind of experiment: Inhibition of 17-alpha-hydroxylase activity of rat testicular microsomal P450-17alpha. In short, it runs like this:
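Rat testicular microsomes (final 0.16 mg/mL) in 50 mM sodium phosphate pH 7.4 with NADPH-generating system and 1.5 µM radiolabelled progesterone; inhibitor in ethanol; 5 min prewarm at 37 °C, 15 min reaction. Ether extraction, TLC (DCM/ethyl acetate 7:3), spots scintillation-counted for 3H; no-inhibitor controls. IC50 from ≥5 concentrations in triplicate, linear regression of inhibition versus log[I].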

Data set [3] has the same target. In words: Selectivity index, ratio of IC50 for 17-alpha-hydroxylase activity of rat testicular microsomal P450-17alpha to IC50 for 17,20-lyase activity of rat testicular microsomal P450-17alpha.
Data set [4] deals with T2, Aromatase (Homo sapiens, UniProt P11511).
T2 sequence (P11511 whole entry): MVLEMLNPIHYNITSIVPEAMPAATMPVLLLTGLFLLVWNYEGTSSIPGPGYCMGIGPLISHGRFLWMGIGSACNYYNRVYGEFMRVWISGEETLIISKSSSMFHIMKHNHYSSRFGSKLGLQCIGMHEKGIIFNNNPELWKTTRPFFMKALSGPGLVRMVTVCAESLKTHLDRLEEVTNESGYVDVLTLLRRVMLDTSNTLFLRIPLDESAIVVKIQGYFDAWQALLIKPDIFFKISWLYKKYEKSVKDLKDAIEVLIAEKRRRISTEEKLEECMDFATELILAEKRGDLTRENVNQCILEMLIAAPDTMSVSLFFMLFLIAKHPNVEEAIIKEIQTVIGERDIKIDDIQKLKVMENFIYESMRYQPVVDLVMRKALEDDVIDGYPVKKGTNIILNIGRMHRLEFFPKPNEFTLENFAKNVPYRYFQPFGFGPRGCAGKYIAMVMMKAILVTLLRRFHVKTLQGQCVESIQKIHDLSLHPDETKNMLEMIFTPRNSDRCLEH
In words: Inhibition of aromatase.

Take `O=S(=O)(Oc1ccc(Cn2ccnc2)cc1)c1ccc(Br)cc1`: the figures for the IC50 in data set [1] and in data set [2] were 70.4 nM and 4.84 µM, respectively. The “Ratio IC50” value in data set [3] came to 34.6.

On to `Cc1ccc(Cn2ccnc2)cc1`, for which, in data set [4], half-maximal inhibition (IC50) was put at 24.5 µM.

In turn, `Fc1ccc(Cn2ccnc2)cc1` registered a half-maximal inhibitory concentration (IC50) in data set [4] of 0.88 µM.

Regarding `Ic1ccc(Cn2ccnc2)cc1`, the “Ratio IC50” value in data set [3] is reported as 6.4.

`Clc1ccc(Cn2ccnc2)cc1`: the IC50 in data set [4] worked out at 0.07 µM.

Consider `Cc1ccc(S(=O)(=O)Oc2ccc(Cn3ccnc3)cc2)cc1`, for which the values for the 50% inhibitory concentration (IC50) in data set [1] and in data set [2] were 230 nM and 25.2 µM, respectively. The “Ratio IC50” value in data set [3] amounted to 109.4.

Turning to `O=[N+]([O-])c1ccc(S(=O)(=O)Oc2ccc(Cn3ccnc3)cc2)cc1`, the IC50 in data set [1] turned out to be 85 nM; in data set [2] it was 6.88 µM. Further, the “Ratio IC50” value in data set [3] was 80.9.

For the molecule `O=S(=O)(Oc1ccc(Cn2ccnc2)cc1)c1ccc(Cl)cc1`, the IC50 in data set [1] was 98.7 nM; in data set [2] it was 6.85 µM. Further, the “Ratio IC50” value in data set [3] came out at 69.9.

As to `COc1ccc(S(=O)(=O)Oc2ccc(Cn3ccnc3)cc2)cc1`, the IC50 was determined as 101 nM in data set [1] and 6 µM in data set [2]. In addition, the “Ratio IC50” value in data set [3] is 60.

As to `O=S(=O)(Oc1ccc(Cn2ccnc2)cc1)c1ccc(I)cc1`, the IC50 in data set [1] is 65.1 nM; in data set [2] it was 10 µM. Further, the “Ratio IC50” value in data set [3] amounted to 100.1.

Take `O=S(=O)(Oc1ccc(Cn2ccnc2)cc1)c1ccc(C(F)(F)F)cc1`: the IC50 in data set [1] is 291 nM; in data set [2] it was 64.9 µM. The “Ratio IC50” value in data set [3] stood at 223.8.

Regarding `O=S(=O)(Oc1ccc(Cn2ccnc2)cc1)c1ccc(F)cc1`, the IC50 in data set [1] is 210 nM; in data set [2] it was 15.9 µM. In addition, the “Ratio IC50” value in data set [3] is listed as 75.9.

With `CC(=O)N1CCN(c2ccc(OCC3COC(Cn4ccnc4)(c4ccc(Cl)cc4Cl)O3)cc2)CC1` (stereo not given) [KETOCONAZOLE], the “Ratio IC50” value in data set [3] was determined as 2.3.

For the molecule `N#CC(C#N)=Cc1ccc(O)c(O)c1` [TYRPHOSTIN 23], in data set [4], the IC50 was determined as 70.6 µM. That is a double-digit micromolar value.

Values taken from ChEMBL document CHEMBL1153473 (Bioorg Med Chem Lett, 2009).
